Source: ChEMBL document CHEMBL4699460, “Integrating DNA-encoded chemical libraries with virtual combinatorial library screening: Optimizing a PARP10 inhibitor” (Bioorg Med Chem Lett, 2020)

Tests used:
[1] = molecular target: T1, Poly [ADP-ribose] polymerase tankyrase-1 (Homo sapiens) (UniProt O95271); test: Inhibition of N-terminal GST-tagged human TNKS1 (1001 to 1327 residues) expressed in baculovirus-infected Sf9 cells assessed as reduction in NAD+-dependent ADP ribosylation using histone as substrate at 10 uM incubated for 1 hr in presence of biotinylated NAD+ and activated DNA by chemiluminescence based microplate reader assay relative to control
T1 sequence (whole entry): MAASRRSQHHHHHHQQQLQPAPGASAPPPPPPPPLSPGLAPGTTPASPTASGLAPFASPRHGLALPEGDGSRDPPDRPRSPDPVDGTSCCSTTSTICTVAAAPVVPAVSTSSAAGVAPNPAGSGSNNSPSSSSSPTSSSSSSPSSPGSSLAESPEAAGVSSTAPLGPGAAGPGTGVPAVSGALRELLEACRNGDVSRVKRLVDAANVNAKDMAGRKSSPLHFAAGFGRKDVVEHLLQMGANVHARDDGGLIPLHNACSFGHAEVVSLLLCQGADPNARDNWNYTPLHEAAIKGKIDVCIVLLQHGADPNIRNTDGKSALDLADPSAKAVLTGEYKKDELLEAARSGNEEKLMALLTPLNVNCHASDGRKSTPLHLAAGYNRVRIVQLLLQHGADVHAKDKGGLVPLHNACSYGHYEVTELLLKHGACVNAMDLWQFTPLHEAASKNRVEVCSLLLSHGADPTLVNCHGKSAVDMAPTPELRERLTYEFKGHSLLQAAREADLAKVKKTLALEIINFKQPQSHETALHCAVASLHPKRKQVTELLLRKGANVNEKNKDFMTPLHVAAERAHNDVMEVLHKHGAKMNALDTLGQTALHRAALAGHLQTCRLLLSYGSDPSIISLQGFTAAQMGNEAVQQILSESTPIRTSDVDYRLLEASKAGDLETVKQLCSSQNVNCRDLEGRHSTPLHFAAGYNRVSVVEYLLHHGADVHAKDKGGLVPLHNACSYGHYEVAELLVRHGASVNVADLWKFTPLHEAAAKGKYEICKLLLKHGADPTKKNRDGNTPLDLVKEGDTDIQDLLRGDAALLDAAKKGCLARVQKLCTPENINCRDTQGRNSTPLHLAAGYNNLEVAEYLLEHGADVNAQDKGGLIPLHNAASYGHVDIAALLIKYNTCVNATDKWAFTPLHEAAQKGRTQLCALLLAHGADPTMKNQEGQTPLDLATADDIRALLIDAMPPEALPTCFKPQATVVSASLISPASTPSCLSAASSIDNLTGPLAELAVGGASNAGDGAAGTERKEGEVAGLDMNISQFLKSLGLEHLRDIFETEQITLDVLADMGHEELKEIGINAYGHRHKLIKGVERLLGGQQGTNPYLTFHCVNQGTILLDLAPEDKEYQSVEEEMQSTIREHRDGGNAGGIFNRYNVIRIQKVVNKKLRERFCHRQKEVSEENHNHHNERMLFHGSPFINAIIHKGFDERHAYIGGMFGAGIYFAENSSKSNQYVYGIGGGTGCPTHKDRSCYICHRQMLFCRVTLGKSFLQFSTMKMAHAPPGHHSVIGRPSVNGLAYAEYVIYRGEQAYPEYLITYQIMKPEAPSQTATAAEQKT

[2] = molecular target: T2, Protein mono-ADP-ribosyltransferase PARP10 (Homo sapiens, UniProt Q53GL7); test: Inhibition of N-terminal FLAG-tagged and C-terminal strep-tagged human PARP10 (805 to 1025 residues) expressed in baculovirus infected Sf9 cells assessed as reduction in NAD+-dependent ADP ribosylation using histone as substrate incubated for 1 hr in presence of biotinylated NAD+ and activated DNA by chemiluminescence based microplate reader assay
T2 sequence (Q53GL7 whole entry): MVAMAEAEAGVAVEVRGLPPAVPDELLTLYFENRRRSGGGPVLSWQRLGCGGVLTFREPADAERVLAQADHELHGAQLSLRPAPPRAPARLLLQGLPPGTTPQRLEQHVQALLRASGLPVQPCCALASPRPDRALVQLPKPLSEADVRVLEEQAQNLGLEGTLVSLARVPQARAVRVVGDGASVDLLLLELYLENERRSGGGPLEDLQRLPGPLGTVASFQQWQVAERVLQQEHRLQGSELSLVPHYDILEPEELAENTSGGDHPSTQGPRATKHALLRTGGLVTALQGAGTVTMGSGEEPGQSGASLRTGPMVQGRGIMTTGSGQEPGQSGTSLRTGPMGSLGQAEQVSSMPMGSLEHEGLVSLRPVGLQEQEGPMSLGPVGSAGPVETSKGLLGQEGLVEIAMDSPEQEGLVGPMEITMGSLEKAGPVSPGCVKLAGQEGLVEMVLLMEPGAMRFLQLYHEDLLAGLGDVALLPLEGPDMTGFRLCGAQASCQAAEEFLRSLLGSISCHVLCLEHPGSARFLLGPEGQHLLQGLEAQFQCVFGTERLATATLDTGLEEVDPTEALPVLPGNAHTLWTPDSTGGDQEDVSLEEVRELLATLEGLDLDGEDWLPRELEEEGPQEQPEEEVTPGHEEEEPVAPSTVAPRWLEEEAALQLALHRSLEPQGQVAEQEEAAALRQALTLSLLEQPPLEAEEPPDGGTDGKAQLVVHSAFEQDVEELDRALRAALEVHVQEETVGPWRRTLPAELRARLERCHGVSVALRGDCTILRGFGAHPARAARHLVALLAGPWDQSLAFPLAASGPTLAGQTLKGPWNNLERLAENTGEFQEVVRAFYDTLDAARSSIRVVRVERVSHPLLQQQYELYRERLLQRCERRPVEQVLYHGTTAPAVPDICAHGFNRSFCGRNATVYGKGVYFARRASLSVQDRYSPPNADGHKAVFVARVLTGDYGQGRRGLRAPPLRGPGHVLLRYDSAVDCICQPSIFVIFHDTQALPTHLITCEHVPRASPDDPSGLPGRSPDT
Summary of the method: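 The IC50 was derived from a concentration-dependent inhibition curve for PARP10 in the histone ADP-ribosylation assay.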

SMILES | inhibition [1] [%] | IC50 [2] [µM]
CC1(CNC(=O)COc2cccc3c2CCCC3=O)CCN(C(=O)CCc2nc3ccccc3[nH]c2=O)CC1 | > 50 | 3.9
CNC(=O)[C@H](CNC(=O)CCc1nc2ccccc2[nH]c1=O)NC(=O)c1ccc2c(c1)CCCC2=O | < 25 | 6
